Values after ≈ are worked out from the molar mass of the structure shown.
Experiments:
Assay type in all cases: functional
Enterococcus faecalis = experiment: Antibacterial activity against Enterococcus faecalis ATCC 29212 after 18 hrs by liquid microdilution method; conditions: ATCC 29212, 18 h
How it was run: (§1)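 Broth microdilution MIC. Compound dissolved in MeOH at 512 µg/mL, serially diluted 2-fold in Mueller-Hinton medium to 1–128 µg/mL. Each dilution added to wells of Mueller-Hinton medium with standard inoculum; final MeOH below 6%. Plates sealed, agitated, incubated 37 °C, 18 h. MIC is the lowest concentration giving no colour change. Run in triplicate.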

Escherichia coli = experiment: Antibacterial activity against Escherichia coli ATCC 25922 after 18 hrs by liquid microdilution method; conditions: ATCC 25922, 18 h; how it was run: as §1
Staphylococcus aureus = experiment: Antibacterial activity against Staphylococcus aureus ATCC 2523 after 18 hrs by liquid microdilution method; conditions: ATCC 2523, 18 h; how it was run: as §1
Pseudomonas aeruginosa = experiment: Antibacterial activity against Pseudomonas aeruginosa ATCC 27853 after 18 hrs by liquid microdilution method; conditions: ATCC 27853, 18 h; how it was run: as §1

Row | MIC (Enterococcus faecalis) [µM] | MIC (Escherichia coli) [µM] | MIC (Staphylococcus aureus) [µM] | MIC (Pseudomonas aeruginosa) [µM] | SMILES
1 | 97.5 (≈ 32 µg/mL) | 390 (≈ 128 µg/mL) | 97.5 (≈ 32 µg/mL) | 195 (≈ 64 µg/mL) | COc1ccc(-c2coc3cc(O)c(OC)c(OC)c3c2=O)cc1
2 | 48.4 (≈ 30.8 µg/mL) | > 196 | 48.4 (≈ 30.8 µg/mL) | 196 (≈ 125 µg/mL) | COc1ccc(-c2coc3cc(O[C@@H]4O[C@H](CO[C@@H]5O[C@@H](C)[C@H](O)[C@@H](O)[C@H]5O)[C@@H](O)[C@H](O)[C@H]4O)c(OC)c(OC)c3c2=O)cc1
3 | > 135 | > 135 | > 135 | > 135 | COc1ccc(-c2coc3cc(O[C@@H]4O[C@H](CO[C@@H]5O[C@@H](C)[C@H](O)[C@@H](O)[C@H]5O)[C@@H](O)[C@H](O[C@@H]5O[C@H](CO[C@@H]6O[C@@H](C)[C@H](O)[C@@H](O)[C@H]6O)[C@@H](O)[C@H](O)[C@H]5O)[C@H]4O)c(OC)c(OC)c3c2=O)cc1
